“And” between values parts separate entries of the source, which are not always exact repeats. Equal values may be shown once.

Among the data in ChEMBL document CHEMBL1133686, “6-Aminoquinolones as new potential anti-HIV agents” (J Med Chem, 2000) are SI, EC50 and TC50 values, retold here.

The subject of assay [1] is C8166. As to the kind of experiment: Selectivity index in HIV-1 infected C8166 (human CD4) cells. It counts as functional. The gist of the method: (§1)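 Selectivity index in C8166 cells, computed as the ratio of TC50 (concentration reducing cell growth by 50%) to EC50 (concentration reducing supernatant reverse transcriptase activity by 50% in HIV-1 IIIB-infected cultures).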

Assay [2] relates to Human immunodeficiency virus 1. As to the kind of experiment: In vitro antiviral activity against HIV-1 IIIB in C8166 (human CD4) cells. The conditions noted are these: Human immunodeficiency virus 1, C8166. It counts as functional, organism-based. The procedure, abridged: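 HIV-1 IIIB infection of C8166 cells, compounds from DMSO stocks of 25 mM or higher. EC50 is the drug concentration (μM) reducing reverse transcriptase activity of culture supernatants by 50%. Syncytium formation, gp120 ELISA and cytopathic-effect reduction were also scored. Values are the mean of at least three experiments run in triplicate.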

Assay [3] has as its system C8166 (human). The assay is described as follows: In vitro toxicity to C8166 (human CD4) cells.
In assay [4] the test system is Herpes simplex virus 1. The assay is described as follows: Antiviral activity determined against herpes simplex virus type 1 (HSV-1) in vero cells. To be noted: Herpes simplex virus 1, Vero.
Assay [5] can be described thus: Toxicity which reduces cell growth by 50% against herpes simplex virus type 1 (HSV-1) in vero cells.
Assay [6] is described as follows: Selectivity index expressed as ratio of TC50 (HIV-1) to EC50 (HIV-1) in C8166 cells. The class given is functional. The gist of the method: as §1

A word on the EC50: it is the midpoint of the concentration-response curve. `COc1ccc(N2CCN(c3cc4c(cc3N)c(=O)c(C(=O)O)cn4C(C)(C)C)CC2)cc1` registered an SI in assay [1] of 1.4. Besides, in assay [2], the response was half-maximal at 9.5 µM (EC50). Moreover, the TC50 in assay [3] amounted to 13.8 µM.
Consider `COc1ccccc1N1CCN(c2cc3c(cc2N)c(=O)c(C(=O)O)cn3C(C)(C)C)CC1`, for which the SI in assay [1] is 6 and 9. The results for the EC50 in assay [2] and in assay [4] were 3.2 µM and 33 µM, respectively. Besides, the results for the TC50 in assay [3] and in assay [5] were 20 µM and 300 µM, respectively.
`CC(C)(C)n1cc(C(=O)O)c(=O)c2cc(F)c(N3CCN(c4ccccn4)CC3)cc21` displayed an SI in assay [1] of 5. The molecule further showed a half-maximal effective concentration (EC50) in assay [2] of 7.5 µM. Also, in assay [3], the TC50 stood at 40 µM.
The like results for `CC(C)(C)n1cc(C(=O)O)c(=O)c2cc(N)c(N3CCN(c4ncccn4)CC3)cc21` were, in that order, 4, 9.48 µM and 42.6 µM.
For `CC(C)(C)n1cc(C(=O)O)c(=O)c2cc(N)c(N3CCN(c4ccc(F)cc4)CC3)cc21` the same measures were 1.2, 8.44 µM and 10.7 µM.
For `CCOC(=O)c1cn(C(C)(C)C)c2cc(N3CCN(c4ccccn4)CC3)c(N)cc2c1=O`, the SI in assay [1] is recorded as 1.5. Also, the EC50 is 51.2 µM in assay [2] and > 300 µM in assay [4]. The TC50 in assay [3] was 77.9 µM; in assay [5], >300 µM.
`Cc1c(N2CCc3ccccc3C2)c(N)cc2c(=O)c(C(=O)O)cn(C3CC3)c12` displayed an SI in assay [1] of 5. In assay [2], this molecule displayed an EC50 of 80 µM. The TC50 in assay [3] stood at 400 µM.
In the case of `Cn1cc(C(=O)O)c(=O)c2cc(N)c(N3CCN(c4ccccn4)CC3)cc21`, the SI in assay [1] and in assay [6] was 70 in each case. Besides, the EC50 amounted to 0.1 µM in assay [2] and 30 µM in assay [4]. Besides, the results for the TC50 in assay [3] and in assay [5] were 7 µM and 270 µM, respectively.
In assay [1], `Cc1c(N2CCC(C)CC2)c(N)cc2c(=O)c(C(=O)O)cn(C3CC3)c12` had an SI of 4. Further, the EC50 in assay [2] came to 20 µM. The TC50 in assay [3] is 80 µM.
For `Nc1cc2c(=O)c(C(=O)O)cn(C3CC3)c2cc1N1CCN(c2ccccn2)CC1`, the EC50 in assay [2] is 0.7 µM; in assay [4] it was 38 µM. Further, the TC50 in assay [3] was found to be 9 µM; in assay [5], 95 µM.
`CCOC(=O)c1cn(C)c2cc(N3CCN(c4ccccn4)CC3)c(N)cc2c1=O` displayed an SI in assay [1] of 1.5. For the same molecule, the EC50 in assay [2] was 37 µM; in assay [4] it was > 300 µM. Besides, the TC50 in assay [3] is 57 µM; in assay [5], >300 µM.
In assay [1], `Cc1c(N2CCN(c3ccccn3)CC2)c(N)cc2c(=O)c(C(=O)O)cn(C)c12` came in with an SI of 6. This molecule yielded an EC50 in assay [2] of 7.5 µM. The TC50 in assay [3] was 46.2 µM.
In turn, `Cn1cc(C(=O)O)c(=O)c2cc(F)c(N3CCN(c4ccccn4)CC3)cc21` had an SI in assay [1] of 5. The EC50 in assay [2] stood at 1.3 µM. In assay [3], this molecule had a TC50 of 7 µM.
For the molecule `Nc1cc2c(=O)c(C(=O)O)cn(N3CCN(c4ccccn4)CC3)c2cc1Cl`, the SI in assay [1] is >2. In addition, in assay [2], the midpoint of the response, the EC50, lay at 500 µM. For the same molecule, the TC50 in assay [3] is >1000 µM.
The like results for `CNc1cc2c(=O)c(C(=O)O)cn(C)c2cc1N1CCN(c2ccccn2)CC1` were, in that order, 5, 3.5 µM and 19.5 µM.
For `O=C(O)c1cn(C2CC2)c2cc(N3CCN(c4ccccn4)CC3)c(F)cc2c1=O` the same measures were 13, 5 µM and 65 µM.
Molecule `CC(C)(C)n1cc(C(=O)O)c(=O)c2cc(N)c(N3CCN(c4ccccn4)CC3)cc21` returned an SI in assay [1] of 4. In addition, the EC50 in assay [2] amounted to 2 µM; in assay [4] it was 82 µM. The TC50 in assay [3] amounted to 8.1 µM; in assay [5], 290 µM.
With `CC(C)(C)n1cc(C(=O)O)c(=O)c2cc(N)c(N3CCc4ccccc4C3)cc21`, the SI in assay [1] is 2. In addition, the EC50 in assay [2] is 40 µM. This molecule also had a TC50 in assay [3] of 80 µM.
For `O=C(O)c1cn(C2CC2)c2cc(N3CCNCC3)c(F)cc2c1=O` [CIPROFLOXACIN] the same measures were 1.6, 100 µM and 160 µM.
The like results for `CN1CCN(c2c(F)cc3c(=O)c(C(=O)O)cn4c3c2SCC4)CC1` [RUFLOXACIN] were, in that order, 2, 200 µM and 400 µM.
For `Cc1cn([C@H]2C[C@H](N=[N+]=[N-])[C@@H](CO)O2)c(=O)[nH]c1=O` [ZIDOVUDINE] the same measures were 25000, 0.02 µM and 500 µM.
